Source: ChEMBL document CHEMBL1148762, “Lysosome and HER3 (ErbB3) selective anticancer agent kahalalide F: semisynthetic modifications and antifungal lead-exploration studies” (J Med Chem, 2007)
In brackets after ≈: the same amount, converted by molar mass. Activity calls are given as the source filed them. The calls are words filed in the database; no cut-off is given here.

Legend:
Fusarium solani [1] = assay: Fungicidal activity against Fusarium solani at 30 uM after 72 hrs by microtiter assay; format: functional, organism-based
Procedure, shortened: (§1)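 After 72 h of microtiter broth exposure at 30 µM, 20 µL from each well was plated onto compound-free potato dextrose agar and incubated 3 days at 28 °C. No regrowth was scored fungicidal; regrowth was scored fungistatic.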

Fusarium oxysporum [2] = assay: Antimicrobial activity against Fusarium oxysporum at 3 uM after 48 hrs by microtiter assay; format: functional
Procedure, shortened: (§2)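 96-well microdilution broth assay with conidia (3 × 10^5 conidia/mL, harvested from 7-day PDA cultures and filtered) against F. oxysporum, F. proliferatum and F. solani at 0.3, 3 and 30 µM. Plates were held at 24 ± 1 °C under a 12 h photoperiod. Growth was read at 620 nm at 24, 48 and 72 h and reported as percent inhibition from mean absorbance with standard error.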

Aspergillus fumigatus = assay: Antimicrobial activity against Aspergillus fumigatus ATCC 90906; format: functional, organism-based
Fusarium proliferatum [3] = assay: Antimicrobial activity against Fusarium proliferatum at 0.3 uM after 72 hrs by microtiter assay; format: functional; procedure, shortened: as §2
Fusarium solani [4] = assay: Antimicrobial activity against Fusarium solani at 3 uM after 48 hrs by microtiter assay; format: functional; procedure, shortened: as §2
Fusarium proliferatum [5] = assay: Antimicrobial activity against Fusarium proliferatum at 30 uM after 48 hrs by microtiter assay; format: functional; procedure, shortened: as §2
Candida albicans = assay: Antimicrobial activity against Candida albicans ATCC 90028; format: functional, organism-based
Fusarium proliferatum [6] = assay: Antimicrobial activity against Fusarium proliferatum at 0.3 uM after 48 hrs by microtiter assay; format: functional; procedure, shortened: as §2
Fusarium proliferatum [7] = assay: Fungicidal activity against Fusarium proliferatum at 30 uM after 72 hrs by microtiter plate assay; format: functional, organism-based; procedure, shortened: as §1
Fusarium oxysporum [8] = assay: Antimicrobial activity against Fusarium oxysporum at 30 uM after 72 hrs by microtiter assay; format: functional; procedure, shortened: as §2
Fusarium solani [9] = assay: Antimicrobial activity against Fusarium solani at 30 uM after 48 hrs by microtiter assay; format: functional; procedure, shortened: as §2
Fusarium proliferatum [10] = assay: Antimicrobial activity against Fusarium proliferatum at 30 uM after 72 hrs by microtiter assay; format: functional; procedure, shortened: as §2
Fusarium solani [11] = assay: Antimicrobial activity against Fusarium solani at 0.3 uM after 72 hrs by microtiter assay; format: functional; procedure, shortened: as §2
Fusarium oxysporum [12] = assay: Fungicidal activity against Fusarium oxysporum at 30 uM after 72 hrs by microtiter plate assay; format: functional, organism-based; procedure, shortened: as §1
Fusarium oxysporum [13] = assay: Antimicrobial activity against Fusarium oxysporum at 30 uM after 48 hrs by microtiter assay; format: functional; procedure, shortened: as §2
Fusarium solani [14] = assay: Antimicrobial activity against Fusarium solani at 3 uM after 72 hrs by microtiter assay; format: functional; procedure, shortened: as §2
Fusarium solani [15] = assay: Antimicrobial activity against Fusarium solani at 30 uM after 72 hrs by microtiter assay; format: functional; procedure, shortened: as §2
Fusarium proliferatum [16] = assay: Antimicrobial activity against Fusarium proliferatum at 3 uM after 72 hrs by microtiter assay; format: functional; procedure, shortened: as §2
Fusarium oxysporum [17] = assay: Antimicrobial activity against Fusarium oxysporum at 0.3 uM after 72 hrs by microtiter assay; format: functional; procedure, shortened: as §2
Fusarium proliferatum [18] = assay: Antimicrobial activity against Fusarium proliferatum at 3 uM after 48 hrs by microtiter assay; format: functional; procedure, shortened: as §2
Fusarium oxysporum [19] = assay: Antimicrobial activity against Fusarium oxysporum at 0.3 uM after 48 hrs by microtiter assay; format: functional; procedure, shortened: as §2
Fusarium solani [20] = assay: Antimicrobial activity against Fusarium solani at 0.3 uM after 48 hrs by microtiter assay; format: functional; procedure, shortened: as §2
Cryptococcus neoformans = assay: Antimicrobial activity against Cryptococcus neoformans ATCC 90113; format: functional, organism-based
Fusarium oxysporum [21] = assay: Antimicrobial activity against Fusarium oxysporum at 3 uM after 72 hrs by microtiter assay; format: functional; procedure, shortened: as §2
Staphylococcus aureus = assay: Antimicrobial activity against methicillin-resistant Staphylococcus aureus; format: functional, organism-based
Escherichia coli = assay: Antimicrobial activity against Escherichia coli; format: functional, organism-based
Fusarium solani [22] = assay: Fungistatic activity against Fusarium solani at 30 uM after 72 hrs by microtiter plate assay; format: functional, organism-based
Procedure, shortened: (§3)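 Conidia come from 7-day potato dextrose agar cultures, filtered and set photometrically (625 nm) to 3 × 10^5 conidia/mL. They are exposed to compound at 30 µM in 96-well microdilution broth at 24 ± 1 °C under a 12 h photoperiod. After 72 h, 20 µL per well is subcultured on drug-free potato dextrose agar at 28 °C for 3 days. No regrowth is scored fungicidal; regrowth is scored fungistatic.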

Fusarium proliferatum [23] = assay: Fungistatic activity against Fusarium proliferatum at 30 uM after 72 hrs by microtiter plate assay; format: functional, organism-based; procedure, shortened: as §3
Fusarium oxysporum [24] = assay: Fungistatic activity against Fusarium oxysporum at 30 uM after 72 hrs by microtiter plate assay; format: functional, organism-based; procedure, shortened: as §3

SMILES	inhibition at 3 µM (Fusarium oxysporum [2]) [%]	inhibition at 0.3 µM (Fusarium proliferatum [3]) [%]	inhibition at 3 µM (Fusarium solani [4]) [%]	inhibition at 30 µM (Fusarium proliferatum [5]) [%]	inhibition at 0.3 µM (Fusarium proliferatum [6]) [%]	inhibition at 30 µM (Fusarium oxysporum [8]) [%]	inhibition at 30 µM (Fusarium solani [9]) [%]	inhibition at 30 µM (Fusarium proliferatum [10]) [%]	inhibition at 0.3 µM (Fusarium solani [11]) [%]	inhibition at 30 µM (Fusarium oxysporum [13]) [%]	inhibition at 3 µM (Fusarium solani [14]) [%]	inhibition at 30 µM (Fusarium solani [15]) [%]	inhibition at 3 µM (Fusarium proliferatum [16]) [%]	inhibition at 0.3 µM (Fusarium oxysporum [17]) [%]	inhibition at 3 µM (Fusarium proliferatum [18]) [%]	inhibition at 0.3 µM (Fusarium oxysporum [19]) [%]	inhibition at 0.3 µM (Fusarium solani [20]) [%]	inhibition at 3 µM (Fusarium oxysporum [21]) [%]	further results
C[C@@H]1[C@H](O)[C@@H](C)/C=C/C=C/C=C/C=C/C=C/C=C/C=C/[C@H](O[C@@H]2O[C@H](C)[C@@H](O)[C@H](N)[C@@H]2O)C[C@@H]2O[C@](O)(C[C@@H](O)C[C@@H](O)[C@H](O)CC[C@@H](O)C[C@@H](O)CC(=O)O[C@H]1C)C[C@H](O)[C@H]2C(=O)O [AMPHOTERICIN B]	12.5	0	18.1	99.8	0	87.1	100	79	0.1	99.7	0	98.1	0	0	7.9	0	0	0	Activity (Fusarium solani [1]): Active; IC50 (Aspergillus fumigatus): 1320 nM; MFC (Aspergillus fumigatus): 2.5 µM (≈ 2.31 µg/mL); MIC (Aspergillus fumigatus): 2.5 µM (≈ 2.31 µg/mL); IC50 (Candida albicans): 250 nM; MFC (Candida albicans): 1.25 µM (≈ 1.16 µg/mL); MIC (Candida albicans): 0.625 µM (≈ 0.578 µg/mL); Activity (Fusarium proliferatum [7]): Active; Activity (Fusarium oxysporum [12]): Active; IC50 (Cryptococcus neoformans): 790 nM; MFC (Cryptococcus neoformans): 0.06 µM (≈ 0.0554 µg/mL); MIC (Cryptococcus neoformans): 0.016 µM (≈ 0.0148 µg/mL)
C/C=C(\NC(=O)[C@H](Cc1ccccc1)NC(=O)[C@H](NC(=O)[C@H](NC(=O)[C@H](NC(=O)[C@H](NC(=O)[C@H](CCCN)NC(=O)[C@H]1CCCN1C(=O)[C@@H](NC(=O)[C@H](NC(=O)[C@H](NC(=O)[C@@H](NC(=O)CCCC(C)C)C(C)C)[C@H](C)O)C(C)C)C(C)C)[C@@H](C)CC)[C@@H](C)O)[C@@H](C)CC)C(C)C)C(=O)N[C@H](C(=O)O)C(C)C	–	–	–	–	–	–	–	–	–	–	–	–	–	–	–	–	–	–	Activity (Staphylococcus aureus): inactive; Activity (Escherichia coli): inactive
CO/C=C(/C(=O)OC)c1ccccc1Oc1cc(Oc2ccccc2C#N)ncn1 [AZOXYSTROBIN]	32.3	0	25.3	53	0	32.9	62.7	40.7	11.7	77.2	15	51.7	14.8	15.3	21.7	22.7	16.6	7.1	Activity (Fusarium solani [22]): Active; Activity (Fusarium proliferatum [23]): Active; Activity (Fusarium oxysporum [24]): Active
